Measurements reported in ChEMBL document CHEMBL3108751, “Isomannide-based peptidomimetics as inhibitors for human tissue kallikreins 5 and 7” (ACS Med Chem Lett, 2014).
The source made the active and inactive calls. No cut-off for these calls is given here.

Key:
[1] = target: Kallikrein-6 (Homo sapiens) (UniProt Q92876); test: Inhibition of human KLK6 at 1 to 500 uM after 5 mins by spectrophotometry
[2] = target: Kallikrein-1 (Homo sapiens) (UniProt P06870); test: Inhibition of human KLK1 at 1 to 500 uM after 5 mins by spectrophotometry
Kallikrein-1 (Homo sapiens), sequence (P06870 25-262 limits assumed): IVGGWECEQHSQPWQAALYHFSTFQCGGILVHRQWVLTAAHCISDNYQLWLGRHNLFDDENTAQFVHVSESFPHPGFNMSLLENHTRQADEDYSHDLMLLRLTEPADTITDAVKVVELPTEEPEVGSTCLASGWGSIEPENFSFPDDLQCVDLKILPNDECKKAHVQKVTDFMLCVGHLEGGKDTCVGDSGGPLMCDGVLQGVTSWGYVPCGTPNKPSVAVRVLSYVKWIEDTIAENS

Kallikrein-7 [3] = target: T1, Kallikrein-7 (Homo sapiens, UniProt P49862); test: Inhibition of human recombinant KLK7 expressed in baculovirus-infected insect cell system using Abz-KLYSSKQ-Eddnp as substrate incubated for 5 mins prior to substrate addition by FRET assay
T1 sequence (P49862 whole entry): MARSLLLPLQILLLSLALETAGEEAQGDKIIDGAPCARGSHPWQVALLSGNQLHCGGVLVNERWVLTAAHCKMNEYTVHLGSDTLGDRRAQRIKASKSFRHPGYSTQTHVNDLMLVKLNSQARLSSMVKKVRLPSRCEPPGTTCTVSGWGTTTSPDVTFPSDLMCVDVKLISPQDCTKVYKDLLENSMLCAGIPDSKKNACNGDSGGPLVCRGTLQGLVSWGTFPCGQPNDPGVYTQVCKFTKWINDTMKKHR

Kallikrein-7 [4] = target: T1, Kallikrein-7; test: Competitive inhibition of human recombinant KLK7 expressed in baculovirus-infected insect cell system using Abz-KLYSSKQ-Eddnp as substrate incubated for 5 mins prior to substrate addition by Lineweaver-Burk plot analysis
Procedure, shortened: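 Mechanism was assessed from rates measured without inhibitor and at three inhibitor concentrations. Lineweaver–Burk plots were used to assign the inhibition type and derive Ki.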

Kallikrein-5 [5] = target: T2, Kallikrein-5 (Homo sapiens, UniProt Q9Y337); test: Competitive inhibition of human recombinant KLK5 expressed in baculovirus-infected insect cell system using Abz-KLRSSKQ-Eddnp as substrate incubated for 5 mins prior to substrate addition by Lineweaver-Burk plot analysis
T2 sequence (Q9Y337 whole entry): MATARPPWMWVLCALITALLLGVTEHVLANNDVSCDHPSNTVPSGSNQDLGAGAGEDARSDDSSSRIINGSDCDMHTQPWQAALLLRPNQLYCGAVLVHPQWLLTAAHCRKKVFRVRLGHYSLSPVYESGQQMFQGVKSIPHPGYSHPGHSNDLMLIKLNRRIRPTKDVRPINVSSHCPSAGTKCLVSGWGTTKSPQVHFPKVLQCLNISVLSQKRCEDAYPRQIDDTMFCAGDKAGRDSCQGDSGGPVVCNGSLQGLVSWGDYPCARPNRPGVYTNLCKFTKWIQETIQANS
Procedure, shortened: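 FRET substrate Abz-KLRSSKQ-EDDnp hydrolysed by KLK5, with no inhibitor and with 0.5, 1.0 and 2.0 μM inhibitor. Lineweaver–Burk plots were fitted by linear regression. Ki was taken from a secondary plot of Km/Vmax against inhibitor concentration.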

Kallikrein-5 [6] = target: T2, Kallikrein-5; test: Inhibition of human recombinant KLK5 expressed in baculovirus-infected insect cell system using Abz-KLRSSKQ-Eddnp as substrate incubated for 5 mins prior to substrate addition by FRET assay
Homo sapiens [7] = species on record: Homo sapiens; test: Selectivity ratio of IC50 for human recombinant KLK5 to IC50 for human recombinant KLK7
Homo sapiens [8] = species on record: Homo sapiens; test: Selectivity ratio of IC50 for human recombinant KLK7 to IC50 for human recombinant KLK5

SMILES | inhibition [1] | inhibition [2] | IC50 (Kallikrein-7 [3]) [µM] | Ki (Kallikrein-7 [4]) [µM] | Ki (Kallikrein-5 [5]) [µM] | IC50 (Kallikrein-5 [6]) [µM] | Ratio IC50 (Homo sapiens [7]) | Ratio IC50 (Homo sapiens [8])
CC(C)[C@H](NC(=O)OCc1ccccc1)C(=O)N[C@H](Cc1ccccc1)C(=O)N[C@H]1CO[C@H]2[C@@H]1OC[C@H]2OCc1ccccc1 | inactive | inactive | 56.6 | 3.8 | 3.4 | 21.7 |  | 
CC(C)(C)OC(=O)N[C@H](Cc1c[nH]c2ccccc12)C(=O)O[C@@H]1CO[C@H]2[C@@H]1OC[C@H]2OCc1ccccc1 | inactive | inactive | 59.2 |  |  | 377 | 6 | 
CC(C)(C)OC(=O)N[C@H](Cc1c[nH]c2ccccc12)C(=O)N[C@H]1CO[C@H]2[C@@H]1OC[C@H]2OCc1ccccc1 | inactive | inactive | 418 |  | 28.2 | 39.2 |  | 
CC(C)(C)OC(=O)N[C@H](COCc1ccccc1)C(=O)N[C@H]1CO[C@H]2[C@@H]1OC[C@H]2OCc1ccccc1 | inactive | inactive | 84.5 |  |  | 53.9 |  | 
CC(C)(C)OC(=O)N1CCC[C@H]1C(=O)O[C@@H]1CO[C@H]2[C@@H]1OC[C@H]2OCc1ccccc1 | inactive | inactive | 24.4 | 15.6 |  | 521 | 21.3 | 
CC(C)[C@@H](NC(=O)OC(C)(C)C)C(=O)O[C@@H]1CO[C@H]2[C@@H]1OC[C@H]2OCc1ccccc1 | inactive | inactive | 239 |  |  | 223 |  | 
CC(C)[C@@H](NC(=O)OC(C)(C)C)C(=O)N[C@H]1CO[C@H]2[C@@H]1OC[C@H]2OCc1ccccc1 | inactive | inactive | > 1000 |  |  | 480 |  | 
Cc1ccc(S(=O)(=O)n2cnc(C[C@H](NC(=O)OC(C)(C)C)C(=O)N[C@H]3CO[C@H]4[C@@H]3OC[C@H]4OCc3ccccc3)c2)cc1 | inactive | inactive | 27.8 | 4.4 |  | 157 | 6 | 
CSCC[C@H](NC(=O)OC(C)(C)C)C(=O)O[C@@H]1CO[C@H]2[C@@H]1OC[C@H]2OCc1ccccc1 | inactive | inactive | 28.7 | 18.4 |  | 357 |  | 
O=C(N[C@H]1CO[C@H]2[C@@H]1OC[C@H]2OCc1ccccc1)[C@H]1CCCN1C(=O)OCc1ccccc1 | inactive | inactive | 23.6 | 15.1 |  | 321 |  | 
O=C(N[C@H]1CO[C@H]2[C@@H]1OC[C@H]2OCc1ccccc1)[C@H](Cc1ccccc1)NC(=O)[C@@H]1CCCN1C(=O)OCc1ccccc1 | inactive | inactive | 249 |  |  | 157 |  | 
CC(C)(C)OC(=O)N[C@@H](CCCCNC(=O)OCc1ccccc1)C(=O)N[C@H]1CO[C@H]2[C@@H]1OC[C@H]2OCc1ccccc1 | inactive | inactive | 23.6 | 2.9 | 2.4 | 13.3 |  | 
CSCC[C@H](NC(=O)OC(C)(C)C)C(=O)N[C@H]1CO[C@H]2[C@@H]1OC[C@H]2OCc1ccccc1 | inactive | inactive | 457 |  | 26.6 | 37 |  | 

The next molecules have a lower IC50 (Kallikrein-7 [3]) than those just listed; values first:

inhibition [1] | inhibition [2] | IC50 (Kallikrein-7 [3]) [µM] | Ki (Kallikrein-7 [4]) [µM] | Ki (Kallikrein-5 [5]) [µM] | IC50 (Kallikrein-5 [6]) [µM] | Ratio IC50 (Homo sapiens [7]) | Ratio IC50 (Homo sapiens [8]) | SMILES
inactive | inactive | 16.9 | 2.4 | 1.7 | 11.8 |  |  | CC(C)(C)OC(=O)N[C@H](CCCN/C(=N\C(=O)OCc1ccccc1)NC(=O)OCc1ccccc1)C(=O)N[C@H]1CO[C@H]2[C@@H]1OC[C@H]2OCc1ccccc1
 |  | 13.3 | 1.8 | 70.7 | 99.2 |  |  | O=C(N[C@H]1CO[C@H]2[C@@H]1OC[C@H]2OCc1ccccc1)/C(=C/c1cccs1)NC(=O)c1ccccc1 (stereo in doubt)
inactive | inactive | 13.7 | 1.4 | 0.7 | 9 |  |  | CC(C)(C)OC(=O)N[C@@H](CCCCNC(=O)OCc1ccccc1)C(=O)O[C@@H]1CO[C@H]2[C@@H]1OC[C@H]2OCc1ccccc1
inactive | inactive | 16 | 2.3 | 2.4 | 15.5 |  |  | CC(C)(C)OC(=O)N[C@H](COCc1ccccc1)C(=O)O[C@@H]1CO[C@H]2[C@@H]1OC[C@H]2OCc1ccccc1
inactive | inactive | 16.6 | 1.9 | 0.3 | 3.7 |  | 4 | O=C(O[C@@H]1CO[C@H]2[C@@H]1OC[C@H]2OCc1ccccc1)[C@H]1CCCN1C(=O)OCc1ccccc1
inactive | inactive | 10.2 | 1.3 | 0.6 | 4.7 |  |  | CC(C)(C)OC(=O)N[C@@H](CC(=O)OCc1ccccc1)C(=O)O[C@@H]1CO[C@H]2[C@@H]1OC[C@H]2OCc1ccccc1
inactive | inactive | 19.6 | 2.8 | 0.4 | 3.9 |  | 5 | O=C(OC1CO[C@H]2[C@@H]1OC[C@H]2OCc1ccccc1)[C@H](Cc1ccccc1)NC(=O)[C@@H]1CCCN1C(=O)OCc1ccccc1 (single isomer, unassigned)
